In ChEMBL document CHEMBL1121441, “Synthesis and properties of the sulfonyl analogues of 4(5)-aminoimidazole-5(4)-carboxamide, 4(5)-(formylamino)imidazole-5(4)-carboxamide, guanine, and xanthine” (J Med Chem, 1980):
The source made the active and inactive calls. The rule behind the calls is not given here.

Key:
[1] = Compound was tested for apparent dissociation constant at pH 13; format: ADME
Outline: (§1)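 pKa values were determined potentiometrically on 0.001 M solutions with a pH meter. For one analogue the values came from least-squares analysis with activity corrections. Measurement temperature was recorded with each value, and standard deviations were reported.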

[2] = Compound was tested for apparent dissociation constant at pH 7; format: ADME; outline: as §1
[3] = Compound was tested for apparent dissociation constant at pH 10; format: ADME; outline: as §1
[4] = system: L1210; assay: Compound tested for inhibition of growth of L1210 cells in culture at 10e-4 M; NI = no inhibition; format: functional, cell-based; conditions: Mus musculus
Outline: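 Murine L1210 leukemia cells were harvested in log phase and resuspended in RPMI 1640 with 10% fetal bovine serum at a starting density of 17.5×10^4 cells/mL. Analogue stock was 5×10⁻³ M in phosphate-buffered saline, pH 7.4, filter-sterilized, then serially diluted in medium. Final concentrations were 10⁻⁴ to 10⁻⁸ M. Cultures grew 72 h at 37 °C and were counted every 24 h by Coulter counter against untreated controls.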

[5] = Compound was tested for apparent dissociation constant at pH 9; format: ADME; outline: as §1
[6] = Compound was tested for apparent dissociation constant at pH 14; format: ADME; outline: as §1

pKa [1] | pKa [2] | pKa [3] | pKa [5] | pKa [6] | SMILES | inhibition [4]
11 | 2.55 | 8.99 | – | – | O=C1Nc2[nH]cnc2S(=O)(=O)N1 | inactive
– | – | – | 6.84 | 11.6 | NC1=NS(=O)(=O)c2nc[nH]c2N1 | inactive
– | 8.7 | – | – | – | NS(=O)(=O)c1[nH]cnc1NC=O | inactive
– | 9.43 | – | – | – | Nc1[nH]cnc1S(N)(=O)=O | inactive
